Source: ChEMBL document CHEMBL1131108, “Phenothiazine inhibitors of trypanothione reductase as potential antitrypanosomal and antileishmanial drugs” (J Med Chem, 1998)

Assays:
[1] = biological target: T1, Glutathione reductase, mitochondrial (Homo sapiens, UniProt P00390); test: Inhibitory activity against human erythrocyte glutathione reductase; '*' indicates No inhibition
T1 sequence (P00390 whole entry): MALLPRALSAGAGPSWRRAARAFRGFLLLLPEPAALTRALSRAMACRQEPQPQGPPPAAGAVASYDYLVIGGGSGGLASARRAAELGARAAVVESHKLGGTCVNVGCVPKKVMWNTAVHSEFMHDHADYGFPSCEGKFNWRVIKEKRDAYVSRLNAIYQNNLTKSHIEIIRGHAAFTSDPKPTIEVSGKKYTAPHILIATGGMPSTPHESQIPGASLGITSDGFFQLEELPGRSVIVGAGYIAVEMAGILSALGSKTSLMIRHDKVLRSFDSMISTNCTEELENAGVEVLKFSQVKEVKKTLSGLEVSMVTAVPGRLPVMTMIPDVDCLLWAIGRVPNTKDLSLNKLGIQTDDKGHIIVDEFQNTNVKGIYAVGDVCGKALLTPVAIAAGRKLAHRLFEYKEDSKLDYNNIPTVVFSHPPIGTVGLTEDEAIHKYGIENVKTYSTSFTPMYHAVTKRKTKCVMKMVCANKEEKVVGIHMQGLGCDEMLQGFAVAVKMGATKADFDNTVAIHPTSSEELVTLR
In short: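 Enzyme was isolated from human erythrocytes and assayed spectrophotometrically at 340 nm under literature conditions. Compounds were tested up to 1 mM, or 0.1 mM where solubility was limited.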

Trypanothione reductase [2] = biological target: T2, Trypanothione reductase (Trypanosoma cruzi, UniProt P28593); test: Inhibitory activity against recombinant Trypanosoma cruzi (Trypanosoma cruzi) Trypanothione reductase; settings: read-out: I50
T2 sequence (P28593 whole entry): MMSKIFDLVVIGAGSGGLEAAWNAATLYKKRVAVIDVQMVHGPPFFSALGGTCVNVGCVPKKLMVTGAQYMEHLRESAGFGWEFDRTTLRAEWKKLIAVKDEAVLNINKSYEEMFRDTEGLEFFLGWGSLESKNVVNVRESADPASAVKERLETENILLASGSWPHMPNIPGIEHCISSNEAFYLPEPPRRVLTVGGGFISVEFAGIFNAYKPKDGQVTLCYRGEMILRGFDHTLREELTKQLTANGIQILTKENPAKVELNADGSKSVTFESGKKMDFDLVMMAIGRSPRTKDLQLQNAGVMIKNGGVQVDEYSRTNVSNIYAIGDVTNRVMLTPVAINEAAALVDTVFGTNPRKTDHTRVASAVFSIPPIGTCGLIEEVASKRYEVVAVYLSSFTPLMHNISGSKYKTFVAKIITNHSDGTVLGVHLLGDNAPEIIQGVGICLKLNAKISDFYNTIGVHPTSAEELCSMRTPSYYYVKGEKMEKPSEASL
In short: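 Recombinant T. cruzi TR, overexpressed in E. coli JM109 and homogeneous by SDS-PAGE, was used at about 0.3 µg/mL. Assay at 25 °C in 0.02 M HEPES pH 7.25 with 0.15 M KCl, 1 mM EDTA, 0.12 mM trypanothione disulfide and 0.1 mM NADPH, read at 340 nm. I50 came from nonlinear least-squares fitting of velocity versus inhibitor concentration using the linear competitive inhibition equation.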

Mus musculus [3] = species on record: Mus musculus; test: Effective dose against Leishmania donovani (Leishmania donovani) amastigotes in mouse peritoneal macrophages; Toxic to the macrophages; assay type: functional, organism-based
In short: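 Mouse peritoneal macrophages in RPMI 1640 + 10% heat-inactivated FCS, 37 °C, 5% CO2, infected with L. donovani (MHOM/ET/69/L82) amastigotes from infected hamster spleens. Compounds added 24 h post-infection in 3-fold dilutions, quadruplicate, for 5 days. Slides methanol-fixed, Giemsa-stained; proportion of infected macrophages scored.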

Mus musculus [4] = species on record: Mus musculus; test: Effective dose against Trypanosoma cruzi (Trypanosoma cruzi) trypomastigotes in mouse peritoneal macrophages; Toxic to the macrophages; assay type: functional, organism-based
In short: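 T. cruzi (MHOM/BR/00/Y) trypomastigotes from infected L6 rat myoblast cultures infect mouse peritoneal macrophages at 5 parasites:1 macrophage, 37 °C, 5% CO2/air. Compounds in fresh medium 24 h post-infection, 3-fold dilutions, quadruplicate, 3 days. Cultures fixed, Giemsa-stained; proportion of infected macrophages scored.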

Trypanosoma brucei [5] = test: Effective dose against Trypanosoma brucei) bloodstream form trypomastigotes in HMI-9 medium; settings: read-out: ED50 (the source's name)
Mus musculus [6] = species on record: Mus musculus; test: Effective dose against Leishmania donovani (Leishmania donovani) amastigotes in mouse peritoneal macrophages; assay type: functional; settings: read-out: ED50 (the source's name)
In short: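 Mouse peritoneal macrophages kept on chamber slides in RPMI 1640 with 10% heat-inactivated foetal calf serum, 37 °C, 5% CO2, and infected with L. donovani MHOM/ET/69/L82 amastigotes taken from infected hamster spleens. After 24 h, compounds were added in a 3-fold dilution series in quadruplicate for 5 days. Slides were methanol-fixed and Giemsa-stained, then scored for the proportion of infected macrophages.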

Mus musculus [7] = species on record: Mus musculus; test: Effective dose against Trypanosoma cruzi (Trypanosoma cruzi) trypomastigotes in mouse peritoneal macrophages; assay type: functional; settings: read-out: ED50 (the source's name)
Trypanosoma brucei [8] = test: Effective dose against Trypanosoma brucei) bloodstream form trypomastigotes; settings: read-out: ED50 (the source's name)
Mus musculus [9] = species on record: Mus musculus; test: Effective dose against Trypanosoma cruzi (Trypanosoma cruzi) trypomastigotes in mouse peritoneal macrophages; Range is 10-30 uM; assay type: functional; settings: read-out: ED50 (the source's name)
Mus musculus [10] = species on record: Mus musculus; test: Effective dose against Trypanosoma […]) trypomastigotes in mouse peritoneal macrophages; assay type: functional; settings: read-out: ED50 (the source's name)
Mus musculus [11] = species on record: Mus musculus; test: Effective dose against Trypanosoma uM; assay type: functional
Trypanothione reductase [12] = biological target: T2, Trypanothione reductase; test: Inhibitory activity against recombinant Trypanosoma cruzi (Trypanosoma cruzi) Trypanothione reductase (linear competitive type)
Mus musculus [13] = species on record: Mus musculus; test: Effective dose against […]; Toxic to the macrophages; assay type: functional
Trypanosoma brucei [14] = test: Effective dose against Trypanosoma brucei) bloodstream form trypomastigotes; <3, >1; settings: read-out: ED50 (the source's name)

Row | SMILES | I50 [1] | IC50 (Trypanothione reductase [2]) [µM] | EC50 (Mus musculus [6]) [µM] | EC50 (Mus musculus [7]) [µM] | further results
1 | COC(=O)c1ccc2c(c1)N(CCCN(C)C)c1ccccc1S2 | Not Active | 348 |  |  | 
2 | N=C(N)CCN1c2ccccc2Sc2ccc(Cl)cc21 |  | 307 |  |  | 
3 | CC(=O)c1ccc2c(c1)N(CCCN(C)C)c1ccccc1S2 [ACEPROMAZINE] |  | 502 |  |  | ED50 (Mus musculus [3]): Toxic; ED50 (Mus musculus [4]): Toxic; EC50 (Trypanosoma brucei [5]): 6.42 µM
4 | CCN(CC)CCC(=O)N1c2ccccc2Sc2ccc(Cl)cc21 [CHLORACYZINE] |  | 802 |  |  | 
5 | CN(C)CCCN1c2ccccc2Sc2ccc(C(=O)O)cc21 | Not Active | 3910 |  |  | 
6 | CC(=O)N1c2ccccc2Sc2ccc(C(=O)CCl)cc21 |  | 436 |  |  | 
7 | CN(C)CCCN1c2ccccc2Sc2c(Cl)cccc21 | Not Active | 765 | 48.4 | 29.5 | EC50 (Trypanosoma brucei [8]): 3.01 µM
8 | O=C(CBr)N1c2ccccc2Sc2ccc(Cl)cc21 |  | 251 | 5.97 |  | EC50 (Mus musculus [9]): 10 µM; EC50 (Trypanosoma brucei [5]): 0.97 µM
9 | C/C(=N/OCc1ccccc1)c1ccc2c(c1)N(CCCN(C)C)c1ccccc1S2 |  | 204 | 16.5 | > 30 | EC50 (Mus musculus [10]): 1.56 µM
10 | CN(C)CCCN1c2ccccc2Sc2ccc(CO)cc21 | Not Active | 1190 |  |  | 
11 | C/C(=N\OCc1ccccc1)c1ccc2c(c1)N(CCCN(C)C)c1cc(Cl)ccc1S2 |  | 199 | 6.78 | > 30 | EC50 (Mus musculus [10]): 3.5 µM
12 | CO/N=C(/C)c1ccc2c(c1)N(CCCN(C)C)c1ccccc1S2 |  | 351 | > 30 | > 30 | ED50 (Mus musculus [11]): 10 µM
13 | CN(C)CCCN1c2ccccc2[S+]([O-])c2ccc(Cl)cc21 (stereo unspecified) [CHLOROPROMAZINE SULFOXIDE] | Not Active | 76.6 |  |  | 
14 | CC(CN1c2ccccc2Sc2ccccc21)N(C)C (stereo unspecified) [PROMETHAZINE] | Not Active | 271 |  |  | Ki (Trypanothione reductase [12]): 216 µM
15 | O=C(CCC(=O)N1c2ccccc2Sc2ccc(Cl)cc21)NNc1ccccc1 |  | 151 | 34.2 |  | ED50 (Mus musculus [13]): Toxic; EC50 (Trypanosoma brucei [5]): 15.2 µM
16 | CCCN1CCN(CCCN2c3ccccc3Sc3ccc(Cl)cc32)CC1 | Not Active | 95.5 |  |  | Ki (Trypanothione reductase [12]): 18.7 µM
17 | NCCCN1c2ccccc2Sc2ccc(Cl)cc21 [NOR2-CHLORPROMAZINE] | Not Active | 139 | 10 | 5.9 | EC50 (Trypanosoma brucei [14]): < 3 µM
18 | CCN(CC)CCCC(=O)N1c2ccccc2Sc2ccc(Cl)cc21 |  | 320 |  |  | 
19 | CCCC(=O)N1c2ccccc2Sc2ccc(Cl)cc21 |  | 95 | > 30 | > 30 | EC50 (Trypanosoma brucei [5]): > 30 µM
20 | N=C(N)CCN1c2ccccc2Sc2ccccc21 |  | 992 |  |  | 
21 | CNCCCN1c2ccccc2Sc2ccccc21 | Not Active | 1030 |  |  | 
22 | CC(=O)c1ccc2c(c1)N(CCCN(C)C)c1cc(Cl)ccc1S2 |  | 175 | 12.1 | > 30 | EC50 (Trypanosoma brucei [5]): 1.29 µM
23 | O=C(CNc1ccccc1)N1c2ccccc2Sc2ccc(Cl)cc21 |  | 256 |  |  | 
24 | CC(=O)c1ccc2c(c1)N(C(C)=O)c1cc(C(C)=O)ccc1S2 |  | 49.1 | > 30 | > 30 | EC50 (Trypanosoma brucei [5]): > 30 µM
25 | CC(CN(C)C)CN1c2ccccc2Sc2ccccc21 (stereo unspecified) [METHYLPROMAZINE] | Not Active | 249 |  |  | Ki (Trypanothione reductase [12]): 127 µM
